Results taken from ChEMBL document CHEMBL1127463, “Heteroaryl-fused 2-phenylisothiazolone inhibitors of cartilage breakdown” (J Med Chem, 1994).
pIC50: −log10 of the molar value.

Species on record: Bos taurus
Assay: In vitro inhibition of human recombinant IL-1-beta-induced breakdown of bovine cartilage in a cartilage organ culture assay
Type: functional
Settings: not given
Summary of the method: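 Bovine nasal septum cartilage discs (1 mm × 8 mm, cut in eighths) cultured in DMEM + 5% FCS with antibiotics, ± rh IL-1β 500 ng/mL ± drug (DMSO ≤1%) for 40 h at 37 °C. Released GAG measured by 1,9-dimethylmethylene blue against chondroitin sulfate standard, µg/mg wet weight. Eight replicates per group; dose response gives IC50 (µM).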

SMILES	pIC50
COc1ccc2c(c1)c(CC(=O)O)c(C)n2C(=O)c1ccc(Cl)cc1 [INDOMETHACIN]	< 4.52
CN(C)[C@@H]1C(O)=C(C(N)=O)C(=O)[C@@]2(O)C(O)=C3C(=O)c4c(O)cccc4[C@@](C)(O)[C@H]3C[C@@H]12 [TETRACYCLINE]	< 4.52
O=c1c2cccnc2sn1-c1ccc(F)cc1	4.92
COc1ccc2cc([C@H](C)C(=O)O)ccc2c1 [NAPROXEN]	< 4.52
O=c1c2cccnc2sn1-c1ccc(Cl)cc1	5.07
COC(=O)c1ccccc1-n1sc2ncccc2c1=O	4.60
COC(=O)c1cccc(OC)c1-n1sc2ncccc2c1=O	5.10
O=C1CCN(c2ccccc2)N1 [PHENIDONE]	< 4.52

Species on record: Bos taurus
Assay: Tested in vitro at 30 uM for its ability to inhibit the human recombinant IL-1-beta-induced breakdown of bovine cartilage in a cartilage organ culture assay
Type: functional
Settings: Cartilage tissue
Summary of the method: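 Cartilage organ culture screen at a single 30 µM concentration. Bovine nasal septum explants in DMEM/5% FCS with rh IL-1β 500 ng/mL, 40 h, 37 °C, 95% air/5% CO2. Proteoglycan breakdown read as GAG release by dimethylmethylene blue; 35SO4 uptake over a further 2 h used for viability. Eight replicates; percent inhibition.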

SMILES	inhibition [%]
CS(=O)(=O)Nc1ccc(-n2sc3ncccc3c2=O)cc1	28
O=c1c2cccnc2sn1-c1ccc(C(F)(F)F)cc1	17
COc1nc(OC)c2sn(-c3ccccc3)c(=O)c2n1	40
COc1ccc(-n2sc3c(O)nc(O)nc3c2=O)cc1	49
COc1ccc(-n2sc3c(OC)nc(OC)nc3c2=O)cc1	50
COc1ccc(-n2sc3c(OC)nccc3c2=O)cc1	20
COC(=O)c1cccc(-n2sc3ncccc3c2=O)c1	35
COc1cc2c(=O)n(-c3ccccc3)sc2c(OC)n1	39
Nc1cccc(-n2sc3ncccc3c2=O)c1	34
N#Cc1ccc(-n2sc3ncccc3c2=O)cc1	40
O=c1c2cccnc2sn1-c1cccc([N+](=O)[O-])c1	37
O=c1c2ccnc(Cl)c2sn1-c1ccccc1	38
COc1cccc(OC)c1-n1sc2ncccc2c1=O	40
O=c1c2cccnc2sn1-c1ccccn1	23
O=c1c2cccnc2sn1-c1ccccc1Cl	0
COc1nc(OC)c2sn(-c3ccc(C(F)(F)F)cc3)c(=O)c2n1	39

Each compound was assayed against Stromelysin-1 (Homo sapiens) (UniProt P08254) (assay: Tested for inhibition of stromelysin using [3H]transferrin, following pre-incubation with prostromelysin for 0 hr prior to activation by plasmin). Settings: concentration not given here.
Chain of Stromelysin-1 (Homo sapiens) (P08254 whole entry, looked up): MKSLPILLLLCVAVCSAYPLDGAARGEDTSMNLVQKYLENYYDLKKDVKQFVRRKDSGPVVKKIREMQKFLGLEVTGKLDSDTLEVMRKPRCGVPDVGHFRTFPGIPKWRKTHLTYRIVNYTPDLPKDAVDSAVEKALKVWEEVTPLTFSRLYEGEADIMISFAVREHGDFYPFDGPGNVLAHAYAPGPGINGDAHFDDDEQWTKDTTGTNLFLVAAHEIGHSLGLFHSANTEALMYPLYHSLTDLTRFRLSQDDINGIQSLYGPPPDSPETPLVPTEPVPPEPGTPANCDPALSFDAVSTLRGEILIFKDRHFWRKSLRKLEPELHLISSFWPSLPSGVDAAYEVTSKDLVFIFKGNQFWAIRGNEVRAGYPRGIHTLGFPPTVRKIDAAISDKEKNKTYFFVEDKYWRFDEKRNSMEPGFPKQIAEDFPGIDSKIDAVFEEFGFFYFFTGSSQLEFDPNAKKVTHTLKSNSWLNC

SMILES	inhibition [%]
COc1ccc(-n2sc3ncccc3c2=O)c(OC)c1	45
COc1ccc(OC)c(-n2sc3ncccc3c2=O)c1	51

The compounds below were run against Stromelysin-1 (Homo sapiens) (UniProt P08254) (assay: Tested for inhibition of stromelysin using [3H]transferrin, following pre-incubation with prostromelysin for 3 hr prior to activation by plasmin). Settings: concentration not given here.

SMILES	inhibition [%]
COc1ccc(-n2sc3ncccc3c2=O)c(OC)c1	65
COc1ccc(OC)c(-n2sc3ncccc3c2=O)c1	68
